{"data": "Published values collected from several papers", "cell line": "HeLa", "note": "Lines come from different studies, so protocols differ."}
{"Structure (SMILES)": "CCOCCOCCOCCNC(=S)NCCCC[C@H](NS(C)(=O)=O)C(=O)N[C@@H](C)C(=O)N[C@@H](CCCNC(=N)N)C(N)=O", "test": "cell growth or viability, MTT", "conditions": "72 h", "quantity": "EC50", "result": "> 100 µM"}
{"Structure (SMILES)": "COc1cc(C)c(-c2c(C)cc(OC)c3c(=O)cc(-c4ccc(Br)cc4)oc23)c2oc(-c3ccc(Br)cc3)cc(=O)c12", "test": "cell growth or viability, MTT", "conditions": "48 h", "quantity": "IC50", "result": "35.8 µM"}
{"Structure (SMILES)": "COc1cc(F)ccc1-c1cc(Nc2cc(CS(C)(=N)=O)ccn2)ncc1F (stereo not drawn)", "test": "cell growth or viability", "conditions": "24 h", "quantity": "GI50", "result": "0.045 µM"}
{"Structure (SMILES)": "Cc1ccc(NC(=O)c2ccc(CN3CCN(C)CC3)cc2)cc1Nc1nccc(-c2cccnc2)n1", "test": "cell growth or viability, MTT", "conditions": "20 µM, 48 h", "quantity": "inhibition", "result": "21%"}
{"Structure (SMILES)": "COc1cc(OC)c(C(=O)/C=C/c2ccc(Br)cn2)c(OC)c1", "test": "colony formation", "conditions": "4 µM, 7 days", "quantity": "inhibition", "result": "~100%"}
{"Structure (SMILES)": "CCCCCCCCCCCCNC(=S)NCCCC[C@H](NC(=O)OCc1ccccc1)C(=O)N[C@@H](C)C(=O)N[C@@H](CCCNC(=N)N)C(N)=O", "test": "cell growth or viability, MTT", "conditions": "72 h", "quantity": "EC50", "result": "41.4 to 53.1 µM"}
{"Structure (SMILES)": "COc1cccc2c1C(=O)c1c(O)c3c(c(O)c1C2=O)C[C@@](O)(C(=O)CO)C[C@@H]3O[C@H]1C[C@H](N)[C@H](O)[C@H](C)O1", "test": "cell growth or viability, MTT", "conditions": "24 h", "quantity": "IC50", "result": "1.71 µg/mL"}
{"Structure (SMILES)": "C[C@@H](NC(=O)[C@H](CCCCNC(=O)C(F)(F)F)NS(C)(=O)=O)C(=O)N[C@@H](CCCNC(=N)N)C(N)=O", "test": "cell growth or viability, MTT", "conditions": "72 h", "quantity": "EC50", "result": "52.1 to 75.8 µM"}
{"Structure (SMILES)": "COc1cc(C)c(-c2c(C)cc(OC)c3c(=O)cc(-c4ccc(N(C)C)cc4)oc23)c2oc(-c3ccc(N(C)C)cc3)cc(=O)c12", "test": "cell growth or viability, MTT", "conditions": "48 h", "quantity": "IC50", "result": "1.4 µM"}
